TCR CD3 inh: inhibitors of human TCR-CD3 interaction, primary screen, biochemical, fluorescence, TAMRA-labeled TCR probe. T-cell receptor (TCR). inhibition, % at 9.4 µM. actives 0.37% (n = 360,000);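 further: recombinant mutant TCR 2C K166C tagged with TAMRA read by polarization; 0% = receptor in buffer alone and 100% = receptor with positive control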
SIAE inh: human SIAE inhibitors, primary screen, biochemical, fluorescence polarization, FP-Rh probe, 1536-well HTS. Sialate O-acetylesterase (Homo sapiens), Q9HAT2. inhibition, % at 9.66 µM. actives 0.69% (n = 370,000). SIAE FP-Rh probe binding;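 active means inhibition above a cutoff: mean of compounds within the control limits plus 3 SD of those, cut at about 17% in these data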;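 further: 0% = plate median of compound wells and 100% = probe without SIAE protein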
Target sequence (Q9HAT2 whole entry, looked up): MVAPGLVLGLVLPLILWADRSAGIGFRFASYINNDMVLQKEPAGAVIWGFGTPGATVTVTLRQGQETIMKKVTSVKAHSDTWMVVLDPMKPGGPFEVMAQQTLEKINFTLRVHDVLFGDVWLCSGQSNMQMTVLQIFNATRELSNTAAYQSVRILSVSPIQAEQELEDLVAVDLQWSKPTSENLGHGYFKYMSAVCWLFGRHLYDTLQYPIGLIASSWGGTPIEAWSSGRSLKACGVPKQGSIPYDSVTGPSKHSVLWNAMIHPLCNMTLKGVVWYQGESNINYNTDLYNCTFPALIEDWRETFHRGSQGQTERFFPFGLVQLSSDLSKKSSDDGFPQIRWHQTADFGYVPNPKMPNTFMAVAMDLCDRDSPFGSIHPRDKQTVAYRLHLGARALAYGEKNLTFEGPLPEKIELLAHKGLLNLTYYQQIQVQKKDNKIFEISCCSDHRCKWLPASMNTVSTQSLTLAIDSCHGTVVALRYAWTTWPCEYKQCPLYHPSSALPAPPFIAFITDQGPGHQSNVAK
mABHD4 FP: ABHD4 inhibitors, primary screen, biochemical, fluorescence polarization, mouse | inhibition, % at 8.92 µM | (Lyso)-N-acylphosphatidylethanolamine lipase (Mus musculus), Q8VD66 | actives 0.54% (n = 370,000) | purified mABHD4, FP-Rh probe fluorescence polarization;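 active means inhibition exceeding the mean over every tested compound plus 3 SD, cut at about 30% in these data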;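 further: 0% = plate median of compound wells and 100% = S159A mutant with DMSO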
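Test system: mABHD4 protein; Read-out basis: % inhibition; Incubation: 45 min + 60 min at 25 °C; Repeats: single replicate; Technique: fluorescence polarization with parallel and perpendicular emission, 525/598 nm; Compound: 8.92 µM, single dose; Benchmarks: full inhibition S159A mutant plus DMSO, zero as sample-well median.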
PME-1 inh: PME-1 inhibitors via competitive probe labeling, primary screen, biochemical, fluorescence polarization, FP-Rh probe, HTS. recombinant PME-1. inhibition, % at 5.9 µM. actives 0.53% (n = 320,000);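 active means inhibition above the campaign mean of all compounds plus 3 SD, cut at about 26% in these data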;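 further: competitive labeling of PME-1 active site by serine hydrolase directed probe; 0% = PME-1 with DMSO and 100% = wells lacking PME-1 enzyme; inhibitors block probe labeling so polarization falls and inhibition rises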
HTRA1 inh: HTRA1 serine protease inhibitors, primary screen, biochemical, fluorescence polarization, HTS. Q92743. recombinant HTRA1, FP-rhodamine activity-based probe. inhibition, % at 5.96 µM. actives 0.5% (n = 340,000); in the data active means inhibition above about 36%;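 further: 0% = enzyme with DMSO and 100% = wells lacking enzyme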
Fam108B counter: mouse Fam108B serine hydrolase inhibitors, primary screen, counter-screen for RBBP9 inhibitor project, biochemical, fluorescence polarization; recombinant Fam108B, FP-Rh probe fluorescence polarization; inhibition, % at 9.51 µM; actives 0.33% (n = 300,000);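 active means inhibition above the screen mean inhibition plus 3 SD, computed separately per campaign, cut at about 18% in these data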;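 further: inhibitors lower polarization as less probe binds the enzyme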
Fam108b inh conf: mouse Fam108b serine hydrolase inhibitors, confirmation, counter-screen for RBBP9 inhibitor project, biochemical, fluorescence polarization, triplicate; shares compounds with Fam108B counter; recombinant Fam108b, FP-Rh probe fluorescence polarization; inhibition, % at 9.51 µM; actives 44% (n = 930); AID 1978, 2009;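 active means inhibition above a limit from the primary screen, the mean over all compounds plus 3 SD, cut at about 19% in these data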;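 further: 0% = median of active Fam108b wells and 100% = catalytically dead S170A mutant; inhibitors free the probe so polarization falls as inhibition rises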
Fam108b inh: inhibition of mouse Fam108b by HTS hits, late-stage follow-up, biochemical, gel-based ABPP, soluble recombinant form | shares compounds with Fam108B counter | fluorophosphonate probe | inhibition, % at 20 µM | actives 44% (n = 260) | AID 588649, 2011; in the data active means inhibition above about 40%
HTRA1 conf: HTRA1 protease inhibitors, retest, confirmation, biochemical, fluorescence polarization. shares compounds with HTRA1 inh. recombinant HTRA1, FP-rhodamine activity-based probe. inhibition, % at 5.96 µM. actives 66% (n = 1,600). AID 540248, 2011;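 active means mean inhibition over three repeats above a set limit taken from the earlier primary screen, cut at about 37% in these data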;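 further: 0% = HTRA1 with DMSO and 100% = wells lacking HTRA1; inhibitors block probe binding so polarization drops and inhibition rises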
BSA TAMRA ctr: compounds interfering with TAMRA-BSA probe, counter-screen for TCR-CD3 interaction inhibitor project, biochemical, fluorescence, TAMRA-labeled BSA; actives 10% (n = 1,200); AID 652035, 2013; inhibition, % at 9.4 µM; shares compounds with TCR CD3 inh; TAMRA-labeled BSA probe fluorescence counterscreen; in the data active means inhibition above about 23%;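 further: 0% = buffer low control and 100% = reference high control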
TCR-CD3 inh conf: TCR-CD3 interaction inhibitors, retest, confirmation, biochemical, fluorescence, TAMRA-labeled TCR probe. shares compounds with TCR CD3 inh. TAMRA-labeled TCR probe fluorescence binding assay. inhibition, % at 9.4 µM. actives 48% (n = 1,200). AID 652036, 2013
ABHD4 confirm: ABHD4 inhibitors, retest, confirmation, biochemical, fluorescence polarization, mouse; shares compounds with mABHD4 FP; actives 55% (n = 1,800); inhibition, % at 8.92 µM; AID 720658, 2013; purified mABHD4, FP-Rh probe fluorescence polarization;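 active means mean inhibition across replicates above the hit cutoff set in the primary screen, cut at about 30% in these data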;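 further: 0% = wild-type ABHD4 with DMSO and 100% = catalytically dead S159A mutant with DMSO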
SIAE inh conf: human SIAE inhibitors, retest, confirmation, biochemical, fluorescence polarization, FP-Rh probe, triplicate | SIAE FP-Rh activity-based probe | shares compounds with SIAE inh | actives 13% (n = 2,300) | inhibition, % at 9.66 µM | AID 1117263, 2014;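 active means mean inhibition of the replicates above the hit cutoff set in the primary screen, cut at about 17% in these data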;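 further: 0% = SIAE with DMSO and probe and 100% = probe without SIAE; inhibitors lower polarization as more probe stays unbound to SIAE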
Starred values were filed as active, the others as inactive; . = no result shown. Only some compounds are listed: those with a hit (about 1.8% of all), similar ones and a draw of the others. Unless noted, no stated cut-off is given here; in the data, active means inhibition above about 19%; inactive means the rest.

SMILES	TCR CD3 inh	SIAE inh	mABHD4 FP	PME-1 inh	HTRA1 inh	Fam108B counter	Fam108b inh conf	SIAE inh conf	others
c1cc2c3c(cccc3c1)NC1(CCC3(CC1)Nc1cccc4cccc(c14)N3)N2	0	38*	17	47*	56*	36*	7	3	HTRA1 conf=55*
O=C(Nc1ccc(-c2csc(Nc3ccccc3)n2)cc1)c1cc([N+](=O)[O-])cc(C(F)(F)F)c1	0	40*	9	1	2	64*	87*	20*	Fam108b inh=100*
CC(=O)Nc1ccc(-c2ccnc3c2CC(C)(C(=O)NCc2ccc(N(C)C)cc2)O3)cc1 (configuration not stated)	-2	-4	9	.	.	.	.	.
Cn1c(=O)c(Nc2ccc(Cl)cc2)c2c3c(cccc31)C(=O)c1ccccc1-2	42*	31*	42*	31*	.	32*	34*	35*	Fam108b inh=0
Cc1ccccc1C(=O)NNC(=S)NC(=O)c1ccc(Cl)cc1Cl	2	4	4	3	10	3	.	.
O=S1(=O)c2ccc(N3CCN(Cc4ccccc4F)CC3)cc2Oc2ccccc2CN1Cc1cn(Cc2ccc(C(F)(F)F)cc2)nn1	.	-1	-5	.	.	.	.	.
Cc1cc(N/N=C/c2c(O)ccc3ccccc23)nc(-c2ccccc2O)n1	1	21*	9	57*	-3	70*	103*	-7
C#CCNC(=O)C[C@H]1C[C@@]2(C(=O)OC)C(=C[C@H](C(C)(C)C)O[C@@H]2C)N(CCC2=CCCCC2)C1=O	-1	6	0	.	.	.	.	.
O=C1C(CSCc2ccccc2)NC(=S)N1c1ccccc1 (configuration not stated)	-2	100*	-2	89*	.	71*	3	-83
CCc1nnc(NC(=O)CS(=O)(=O)c2ccccc2)s1	-6	2	8	-7	3	-4	.	.
C=CCN(CC#Cc1ccccc1)Cc1ccc2c(c1)OCO2	.	-9	4	.	.	.	.	.
CCCn1nc([N+](=O)[O-])c(C(C#N)c2nc3ccccc3s2)c(Cl)c1=O (configuration not stated)	-2	7	78*	36*	76*	31*	31*	.	Fam108b inh=0;HTRA1 conf=72*;ABHD4 confirm=98*
CSc1ccccc1OCc1cc(C(=O)N[C@H]2CCCCNC2=O)no1	-4	2	5	4	-9	-6	.	.

Screens deposited in PubChem by The Scripps Research Institute Molecular Screening Center.
